Data taken from ChEMBL document CHEMBL1165943, “Design and synthesis of new anticancer pyrimidines with multiple-kinase inhibitory effect” (Bioorg Med Chem, 2010).

Assays:
Assay type in all cases: functional
HL-60(TB) = assay: Cytotoxicity against human HL-60(TB) cells assessed as cell growth at 10 uM; settings: Homo sapiens, HL-60; read-out: Activity
Summary of the method: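 Single-concentration 10 µM screen of HL-60(TB) within the 60-line panel, grown in RPMI 1640 with 5% FBS. The drug from DMSO stock is incubated 48 h at 37 °C, settled cells are TCA-fixed and SRB-stained, and absorbance is read at 515 nm. Percent growth is reported, and inhibition % is taken as 100 minus growth %.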

K562 = assay: Cytotoxicity against human K562 cells assessed as cell growth at 10 uM; settings: Homo sapiens, K562; read-out: Activity
Summary of the method: (§1)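 Single-dose screen at 10 μM across the 60-cell-line panel. Cells grown in RPMI 1640 with 5% FBS and 2 mM L-glutamine, seeded at 5,000–40,000 cells/well according to doubling time, and treated 24 h later. Exposure lasted 48 h at 37 °C, 5% CO₂. Adherent cells were fixed with cold TCA, suspension cells were fixed settled, and both were stained with SRB and read at 515 nm. Growth % was recorded, with inhibition % = 100 − growth %.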

EKVX = assay: Cytotoxicity against human EKVX cells assessed as cell growth at 10 uM; settings: Homo sapiens, EKVX; read-out: Activity
Summary of the method: (§2)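 Single-concentration screen at 10 μM across the 60-cell-line panel (nine tissue types); growth percentage recorded per cell line, with inhibition taken as 100 minus growth percentage.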

HOP-62 = assay: Cytotoxicity against human HOP62 cells assessed as cell growth at 10 uM; settings: Homo sapiens, HOP-62; read-out: Activity; summary of the method: as §2
NCI-H226 = assay: Cytotoxicity against human NCI-H226 cells assessed as cell growth at 10 uM; settings: Homo sapiens, NCI-H226; read-out: Activity; summary of the method: as §1
NCI-H23 = assay: Cytotoxicity against human NCI-H23 cells assessed as cell growth at 10 uM; settings: Homo sapiens, NCI-H23; read-out: Activity; summary of the method: as §1
NCI-H322M = assay: Cytotoxicity against human NCI-H322M cells assessed as cell growth at 10 uM; settings: Homo sapiens, NCI-H322M; read-out: Activity; summary of the method: as §1
COLO 205 = assay: Cytotoxicity against human COLO205 cells assessed as cell growth at 10 uM; settings: Homo sapiens, COLO 205; read-out: Activity; summary of the method: as §2
HCT-116 = assay: Cytotoxicity against human HCT116 cells assessed as cell growth at 10 uM; settings: Homo sapiens, HCT-116; read-out: Activity; summary of the method: as §2
HCT-15 = assay: Cytotoxicity against human HCT15 cells assessed as cell growth at 10 uM; settings: Homo sapiens, HCT-15; read-out: Activity; summary of the method: as §2
HT-29 = assay: Cytotoxicity against human HT-29 cells assessed as cell growth at 10 uM; settings: Homo sapiens, HT-29; read-out: Activity; summary of the method: as §2
KM12 = assay: Cytotoxicity against human KM12 cells assessed as cell growth at 10 uM; settings: Homo sapiens, KM12; read-out: Activity; summary of the method: as §1
SW-620 = assay: Cytotoxicity against human SW620 cells assessed as cell growth at 10 uM; settings: Homo sapiens, SW-620; read-out: Activity; summary of the method: as §1
SF-268 = assay: Cytotoxicity against human SF268 cells assessed as cell growth at 10 uM; settings: Homo sapiens, SF-268; read-out: Activity; summary of the method: as §1
SF-295 = assay: Cytotoxicity against human SF295 cells assessed as cell growth at 10 uM; settings: Homo sapiens, SF-295; read-out: Activity; summary of the method: as §1
U-251 = assay: Cytotoxicity against human U251 cells assessed as cell growth at 10 uM; settings: Homo sapiens, U-251; read-out: Activity; summary of the method: as §1
LOX IMVI = assay: Cytotoxicity against human LOXIMVI cells assessed as cell growth at 10 uM; settings: Homo sapiens, LOX IMVI; read-out: Activity; summary of the method: as §1
M14 = assay: Cytotoxicity against human M14 cells assessed as cell growth at 10 uM; settings: Homo sapiens, M14; read-out: Activity; summary of the method: as §1
SK-MEL-2 = assay: Cytotoxicity against human SK-MEL-2 cells assessed as cell growth at 10 uM; settings: Homo sapiens, SK-MEL-2; read-out: Activity; summary of the method: as §1
SK-MEL-28 = assay: Cytotoxicity against human SK-MEL-28 cells assessed as cell growth at 10 uM; settings: Homo sapiens, SK-MEL-28; read-out: Activity; summary of the method: as §1
UACC-257 = assay: Cytotoxicity against human UACC257 cells assessed as cell growth at 10 uM; settings: Homo sapiens, UACC-257; read-out: Activity; summary of the method: as §1
UACC-62 = assay: Cytotoxicity against human UACC62 cells assessed as cell growth at 10 uM; settings: Homo sapiens, UACC-62; read-out: Activity; summary of the method: as §1
IGROV-1 = assay: Cytotoxicity against human IGROV1 cells assessed as cell growth at 10 uM; settings: Homo sapiens, IGROV-1; read-out: Activity; summary of the method: as §1
OVCAR-3 = assay: Cytotoxicity against human OVCAR-3 cells assessed as cell growth at 10 uM; settings: Homo sapiens, OVCAR-3; read-out: Activity; summary of the method: as §1
OVCAR-4 = assay: Cytotoxicity against human OVCAR4 cells assessed as cell growth at 10 uM; settings: Homo sapiens, OVCAR-4; read-out: Activity; summary of the method: as §1
OVCAR-5 = assay: Cytotoxicity against human OVCAR5 cells assessed as cell growth at 10 uM; settings: Homo sapiens, OVCAR-5; read-out: Activity; summary of the method: as §1
OVCAR-8 = assay: Cytotoxicity against human OVCAR8 cells assessed as cell growth at 10 uM; settings: Homo sapiens, OVCAR-8; read-out: Activity; summary of the method: as §1
SK-OV-3 = assay: Cytotoxicity against human SKOV3 cells assessed as cell growth at 10 uM; settings: Homo sapiens, SK-OV-3; read-out: Activity; summary of the method: as §1
ACHN = assay: Cytotoxicity against human ACHN cells assessed as cell growth at 10 uM; settings: Homo sapiens, ACHN; read-out: Activity; summary of the method: as §2
UO-31 = assay: Cytotoxicity against human UO31 cells assessed as cell growth at 10 uM; settings: Homo sapiens, UO-31; read-out: Activity; summary of the method: as §1
PC-3 = assay: Cytotoxicity against human PC3 cells assessed as cell growth at 10 uM; settings: Homo sapiens, PC-3; read-out: Activity; summary of the method: as §1
DU-145 = assay: Cytotoxicity against human DU145 cells assessed as cell growth at 10 uM; settings: Homo sapiens, DU-145; read-out: Activity; summary of the method: as §2
MDA-MB-231 = assay: Cytotoxicity against human MDA-MB-231 cells assessed as cell growth at 10 uM; settings: Homo sapiens, MDA-MB-231; read-out: Activity; summary of the method: as §1
T47D = assay: Cytotoxicity against human T47D cells assessed as cell growth at 10 uM; settings: Homo sapiens, T47D; read-out: Activity; summary of the method: as §1
MDA-MB-468 = assay: Cytotoxicity against human MDA-MB-468 cells assessed as cell growth at 10 uM; settings: Homo sapiens, MDA-MB-468; read-out: Activity; summary of the method: as §1
[1] = Growth inhibition of human NCI60 cells at 10 uM after 48 hrs by sulforhodamine B assay relative to control; settings: Homo sapiens, NCI60, 48 h; read-out: GI
Summary of the method: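 Single 10 µM dose across the 60-line panel for 48 h, with the same culture, TCA fixation and SRB 515 nm read-out. Inhibition % = 100 − growth %, given as the mean over the 60 cell lines.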

| SMILES | growth at 10 µM (HL-60(TB)) | growth at 10 µM (K562) | growth at 10 µM (EKVX) | growth at 10 µM (HOP-62) | growth at 10 µM (NCI-H226) | growth at 10 µM (NCI-H23) | growth at 10 µM (NCI-H322M) | growth at 10 µM (COLO 205) | growth at 10 µM (HCT-116) | growth at 10 µM (HCT-15) | growth at 10 µM (HT-29) | growth at 10 µM (KM12) | growth at 10 µM (SW-620) | growth at 10 µM (SF-268) | growth at 10 µM (SF-295) | growth at 10 µM (U-251) | growth at 10 µM (LOX IMVI) | growth at 10 µM (M14) | growth at 10 µM (SK-MEL-2) | growth at 10 µM (SK-MEL-28) | further results |
| --- | --- | --- | --- | --- | --- | --- | --- | --- | --- | --- | --- | --- | --- | --- | --- | --- | --- | --- | --- | --- | --- |
| FC(F)(F)c1cc(Nc2nccc(-c3ccc(-c4ccccc4)nc3)n2)cc(C(F)(F)F)c1 | 113% | 91.5% | 101% | 110% | 115% | 98.5% | 99.7% | 95.6% | 81.6% | 99.9% | 86% | 105% | 110% | 105% | 114% | 99.1% | 98.8% | 81.4% | 91.6% | 109% | growth at 10 µM (UACC-257): 113%; growth at 10 µM (UACC-62): 85.3%; growth at 10 µM (IGROV-1): 77.8%; growth at 10 µM (OVCAR-3): 114%; growth at 10 µM (OVCAR-4): 95%; growth at 10 µM (OVCAR-5): 111%; growth at 10 µM (OVCAR-8): 94.1%; growth at 10 µM (SK-OV-3): 94.6%; growth at 10 µM (ACHN): 96%; growth at 10 µM (UO-31): 87.2%; growth at 10 µM (PC-3): 90.3%; growth at 10 µM (DU-145): 109%; growth at 10 µM (MDA-MB-231): 87.3%; growth at 10 µM (T47D): 80.1%; growth at 10 µM (MDA-MB-468): 110%; inhibition of growth at 10 µM [1]: 0.49% |
| FC(F)(F)c1cc(Nc2nccc(-c3cccnc3)n2)cc(C(F)(F)F)c1 | 101% | 89.6% | 102% | 104% | 99.6% | 97.9% | 97.5% | 119% | 91.1% | 92.7% | 92.1% | 103% | 109% | 99.5% | 103% | 98.7% | 100% | 116% | 98.2% | 115% | growth at 10 µM (UACC-257): 111%; growth at 10 µM (UACC-62): 102%; growth at 10 µM (IGROV-1): 101%; growth at 10 µM (OVCAR-3): 119%; growth at 10 µM (OVCAR-4): 121%; growth at 10 µM (OVCAR-5): 97%; growth at 10 µM (OVCAR-8): 102%; growth at 10 µM (SK-OV-3): 106%; growth at 10 µM (ACHN): 102%; growth at 10 µM (UO-31): 101%; growth at 10 µM (PC-3): 105%; growth at 10 µM (DU-145): 106%; growth at 10 µM (MDA-MB-231): 91.3%; growth at 10 µM (T47D): 83.9%; growth at 10 µM (MDA-MB-468): 98.4%; inhibition of growth at 10 µM [1]: -0.32% |
